Assay results published in ChEMBL document CHEMBL1147231, “Cytotoxic and antimalarial beta-carboline alkaloids from the roots of Eurycoma longifolia” (J Nat Prod, 2003).
Converted amounts (≈) assume the structure as drawn. The source made the active and inactive calls. The calls are words filed in the database; no cut-off is given here.

Tests used:
A549 = test: Cytotoxicity against human A549 cells by SRB assay; type: functional; details: for EC50: Homo sapiens, A549, read-out: ED50 (the source's name)
How it was run: (§1)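 Sulforhodamine B assay on human lung (A549) and breast (MCF-7) cancer cell lines; ED50 taken as the compound concentration giving 50% reduction in absorbance at 562 nm relative to untreated cells.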

Plasmodium falciparum [1] = test: Antimalarial activity against Plasmodium falciparum W2; type: functional, organism-based
How it was run: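 In vitro drug susceptibility measured by parasite incorporation of radiolabeled hypoxanthine (modified Desjardins method); mefloquine and chloroquine run in parallel as positive controls.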

MCF7 = test: Cytotoxicity against human MCF7 cells by SRB assay; type: functional; details: for EC50: Homo sapiens, MCF7, read-out: ED50 (the source's name); how it was run: as §1
Plasmodium falciparum [2] = test: Antimalarial activity against Plasmodium falciparum D6; type: functional, organism-based
How it was run: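 Drug susceptibility in vitro by modified Desjardins method with Milhous modifications. Read-out is parasite incorporation of radiolabelled hypoxanthine. Mefloquine and chloroquine were run in parallel as positive controls.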

IC50 (Plasmodium falciparum [1]) [µg/mL] | Compound | EC50 (A549) [µg/mL] | EC50 (MCF7) [µg/mL] | inhibition (INH) (A549) [%] | inhibition (INH) (MCF7) [%] | Activity (A549) | IC50 (Plasmodium falciparum [2]) [µg/mL]
2.24 (≈ 10.2 µM) | O=c1ccc2nccc3c4ccccc4n1c23 [CANTHIN-6-ONE] | 3.6 (≈ 16.3 µM) | 7.3 (≈ 33.1 µM) | – | – | – | –
– | COc1ccc2c(c1)[nH]c1c(CCC(=O)O)nccc12 | > 20 | > 20 | 7 | 15 | – | –
– | O=C(O)CCc1nccc2c1[nH]c1ccccc12 | – | > 20 | – | 8 | inactive | –
– | COc1ccc2c3cc[n+]([O-])c4ccc(=O)n(c2c1)c34 | 18.5 (≈ 69.5 µM) | 18.9 (≈ 71 µM) | – | – | – | –
2.34 (≈ 9.89 µM) | O=c1ccc2nccc3c4ccc(O)cc4n1c23 | 10 (≈ 42.3 µM) | 19.6 (≈ 83 µM) | – | – | – | –
– | COc1ccc2c3ccnc4ccc(=O)n(c2c1)c43 | < 2.5 | 4.5 (≈ 18 µM) | 55 | – | – | –

Compound | IC50 (Plasmodium falciparum [1]) [µg/mL] | EC50 (A549) [µg/mL] | EC50 (MCF7) [µg/mL] | inhibition (INH) (A549) [%] | inhibition (INH) (MCF7) [%] | Activity (A549) | IC50 (Plasmodium falciparum [2]) [µg/mL]
COc1c(O)c2nccc3c4ccccc4n(c1=O)c23 [PICRASIDINE Q] | 3.52 (≈ 13.2 µM) | 16.2 (≈ 60.8 µM) | 18.1 (≈ 68 µM) | – | – | – | 2.96 (≈ 11.1 µM)
